Experimental findings from ChEMBL document CHEMBL4340518, “Synthesis, structure-activity relationship and in vitro pharmacodynamics of A-ring modified caged xanthones in a preclinical model of inflammatory breast cancer” (Eur J Med Chem, 2019) are described below.

For assay [1], the system named is Breast carcinoma cell. The assay can be described thus: Cytotoxicity against patient derived inflammatory breast cancer cell spheroids assessed as increase in spheroid dissolution incubated for 24 hrs by propidium iodide/Acridine orange staining based dual-fluorescence viability assay. It counts as functional. To be noted: Homo sapiens.
Assay [2] concerns Breast carcinoma cell. Put plainly: Potency index, ratio of IC50 for taxol to IC50 for test compound for cytotoxicity against patient derived inflammatory breast cancer cell spheroids assessed as increase in spheroid dissolution incubated for 24 hrs by propidium iodide/Acridine orange staining based dual-fluorescence viability assay. It is filed as functional, Homo sapiens.
The subject of assay [3] is Breast carcinoma cell. The assay can be described thus: Cytotoxicity against patient derived inflammatory breast cancer cell spheroids assessed as increase in spheroid dissolution at 2.5 uM incubated for 24 hrs by bright field microscopic based Spheroids MARY-X assay. It counts as functional. The method, boiled down:
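MARY-X spheroids (40–100 μm) grown in MEM + 10% heat-inactivated FBS, penicillin/streptomycin, 37 °C, 5% CO2. Plated at 30–50 spheroids/well and exposed in replicates to 2.5 μM or DMSO vehicle for 24 h. Brightfield imaging scored deviation from the well-circumscribed spheroid edge, graded as no, low, moderate or complete response.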

The subject of assay [4] is Breast carcinoma cell. Put plainly: Cytotoxicity against patient derived inflammatory breast cancer cell spheroids assessed as increase in spheroid dissolution incubated for 24 hrs by bright field microscopic based Spheroids MARY-X assay. It counts as functional. To be noted: Homo sapiens. The method, boiled down:
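MARY-X spheroids (40–100 μm; MEM, 10% heat-inactivated FBS, antibiotics, 37 °C, 5% CO2) were seeded at 30–50/well. Treated in replicates for 24 h with nine concentrations, 0.25–2.25 μM in 0.25 μM steps made by serial dilution, or DMSO. ImageJ circularity from brightfield images gave dose-response curves, from which IC50 was fitted.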

For assay [5], the system named is Breast carcinoma cell. Put plainly: Induction of apoptosis in patient derived inflammatory breast cancer cell spheroids assessed as increase in loss of well-circumscribed spheroid edge at 2.5 uM incubated for 3 hrs by bright field microscopic analysis. It is filed as functional, cell-based. To be noted: Homo sapiens. The method, boiled down: (§1)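 Spheroids were embedded in Matrigel plugs (Matrigel:spheroids in medium 2:1) on coverslips and set for 30 min at 37 °C. They were exposed to 2.5 μM or DMSO for 3 h, with brightfield checks of edge loss. Plugs were fixed in 4% PFA 30 min RT, permeabilized with 2% Triton X-100 15 min, and blocked with 3% goat serum 30 min. Staining used Alexa488 anti-Ki67 (1:10) and anti-cPARP (1:100), 4 °C 24 h, then Cy5 anti-rabbit (4 µg/ml), 4 °C 24 h, and DAPI mountant. ApoTome z-stack fluorescence imaging followed.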

The subject of assay [6] is Breast carcinoma cell. The assay can be described thus: Induction of apoptosis in patient derived inflammatory breast cancer cell spheroids assessed as localization of cleaved PARP at 2.5 uM incubated for 3 hrs by c-PARP staining based fluorescence microscopic analysis. To be noted: Homo sapiens. It counts as functional. The method, boiled down: as §1
In assay [7] the test system is Breast carcinoma cell. The assay can be described thus: Antiproliferative activity against patient derived inflammatory breast cancer cell spheroids assessed as reduction in cell viability at 2.5 uM incubated for 3 hrs by ki-67 staining based fluorescence microscopic analysis. It counts as functional. To be noted: Homo sapiens. The method, boiled down: as §1
Assay [8] concerns Breast carcinoma cell. The assay can be described thus: Induction of apoptosis in patient derived inflammatory breast cancer cell spheroids assessed as increase in pyknotic nuclei at 2.5 uM incubated for 3 hrs by DAPI staining based fluorescence microscopic analysis. It counts as functional. To be noted: Homo sapiens. The method, boiled down: as §1

Each structure is given as a SMILES string. The source made the active and inactive calls. The calls are words filed in the database; no cut-off is given here.

`CC(C)=CCC[C@]1(C)C=Cc2c(O)c3c(c(CC=C(C)C)c2O1)O[C@]12C(=C[C@@H]4C[C@H]1C(C)(C)O[C@@]2(C/C=C(/C)C(=O)O)C4=O)C3=O` [GAMBOGIC ACID]: in the assay with Breast carcinoma cell [1], the IC50 was determined as 0.42 µM. In addition, the “Ratio IC50” value with Breast carcinoma cell [2] turned out to be 20.

As for `COc1ccc(OC)c2c1OC13C(=CC4CC1C(C)(C)OC3(CC=C(C)C)C4=O)C2=O` (centres undefined), the outcome in the assay on Breast carcinoma cell [3] (Homo sapiens) was inactive.

Regarding `CC(C)=CCC12OC(C)(C)C3CC(C=C4C(=O)c5c(F)cc(F)cc5OC431)C2=O` (centres undefined), the Activity in the assay with Breast carcinoma cell [3] is given as 100%. Further, the IC50 in the assay on Breast carcinoma cell [4] is 1.12 µM. Also, the outcome with Breast carcinoma cell [5], in the assay on Breast carcinoma cell [6], with Breast carcinoma cell [7] and with Breast carcinoma cell [8] was Active.

Regarding `CC(C)=CCC12OC(C)(C)C3CC(C=C4C(=O)c5ccc(O)cc5OC431)C2=O` (centres undefined), in the assay with Breast carcinoma cell [3] (Homo sapiens), the result was inactive.

Take `COCCOCCOCCOc1cccc2c1C(=O)C1=CC3CC4C(C)(C)OC(CC=C(C)C)(C3=O)C14O2` (centres undefined): the result with Breast carcinoma cell [3] (Homo sapiens) was Active.

`CC(C)=CCC12OC(C)(C)C3CC(C=C4C(=O)c5c(O)cc(O)cc5OC431)C2=O` (centres undefined): in the assay on Breast carcinoma cell [3] (Homo sapiens), the result was inactive.

Regarding `COCCOCCOCCOc1ccc2c(c1)OC13C(=CC4CC1C(C)(C)OC3(CC=C(C)C)C4=O)C2=O` (centres undefined), the outcome in the assay on Breast carcinoma cell [3] (Homo sapiens) was Active.

Turning to `CC(C)=CCC12OC(C)(C)C3CC(C=C4C(=O)c5c(O)cccc5OC431)C2=O` (centres undefined), in the assay on Breast carcinoma cell [3], the Activity was determined as 100%. In addition, the IC50 with Breast carcinoma cell [4] worked out at 0.51 µM; in the assay on Breast carcinoma cell [1] it was 0.66 µM. Besides, the result with Breast carcinoma cell [5], in the assay with Breast carcinoma cell [6], in the assay on Breast carcinoma cell [7] and with Breast carcinoma cell [8] was Active.

As to `COCCOCCOCCOc1cc(O)c2c(c1)OC13C(=CC4CC1C(C)(C)OC3(CC=C(C)C)C4=O)C2=O` (centres undefined), the result in the assay with Breast carcinoma cell [3] (Homo sapiens) was Active.

Consider `CC(C)=CCC12OC(C)(C)C3CC(C=C4C(=O)C5=C(OC431)C(=O)C=CC5=O)C2=O` (centres undefined), for which the result in the assay with Breast carcinoma cell [3] (Homo sapiens) was inactive.

For `CC(=O)O[C@H]1C(=O)[C@@]2(C)[C@H]([C@H](OC(=O)c3ccccc3)[C@]3(O)C[C@H](OC(=O)[C@H](O)[C@@H](NC(=O)c4ccccc4)c4ccccc4)C(C)=C1C3(C)C)[C@]1(OC(C)=O)CO[C@@H]1C[C@@H]2O` [PACLITAXEL], the half-maximal inhibitory concentration (IC50) in the assay with Breast carcinoma cell [1] came out at 7.8 µM.

As for `CC(C)=CCC12OC(C)(C)C3CC(C=C4C(=O)c5ccccc5OC431)C2=O` (centres undefined), the Activity in the assay on Breast carcinoma cell [3] is given as 100%. Moreover, the IC50 with Breast carcinoma cell [4] is 0.63 µM.

In the case of `CC(C)=CCC12OC(C)(C)C3CC4(Oc5cc(F)cc(F)c5C(=O)C4=CC31)C2=O` (centres undefined), in the assay with Breast carcinoma cell [3], the Activity is recorded as 100%. Moreover, the IC50 in the assay on Breast carcinoma cell [4] is 0.89 µM.

`COCCOCCOCCOc1cc(OCCOCCOCCOC)c2c(c1)OC13C(=CC4CC1C(C)(C)OC3(CC=C(C)C)C4=O)C2=O` (centres undefined): in the assay on Breast carcinoma cell [3] (Homo sapiens), the result was Active.

On to `COCOc1cc(O)c2c(c1)OC13C(=CC4CC1C(C)(C)OC3(CC=C(C)C)C4=O)C2=O` (centres undefined), for which the Activity in the assay with Breast carcinoma cell [3] is 100%. For the same compound, in the assay on Breast carcinoma cell [4], the IC50 stood at 0.38 µM. Further, the outcome in the assay on Breast carcinoma cell [5], in the assay with Breast carcinoma cell [6], in the assay with Breast carcinoma cell [7] and with Breast carcinoma cell [8] was Active.
